Source: ChEMBL document CHEMBL1212767, “In vitro and in vivo activities of 1-hydroxy-2-alkyl-4(1H)quinolone derivatives against Toxoplasma gondii” (Antimicrob Agents Chemother, 2010)
The source made the active and inactive calls. No cut-off for these calls is given here.

Columns and labels:
Toxoplasma gondii [1] = experiment: Antimicrobial activity against Toxoplasma gondii type 1 RH strain infected in human foreskin fibroblasts monolayer assessed as inhibition of parasite replication after 24 hrs by phase-contrast microscopy; assay type: functional, organism-based
Toxoplasma gondii [2] = experiment: Antimicrobial activity against GFP-expressing Toxoplasma gondii type 1 RH strain ip infected in NMRI mouse assessed as decrease in infected peritoneal cells in peritoneal cavity lavage at 32 mg/kg, ip administered 3 days postinfection for 5 days; assay type: functional, organism-based; parameters: dose 32 mg/kg
Outline: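 Female NMRI mice infected i.p. with GFP-expressing RH tachyzoites. From day 3 post-infection, drug was given i.p. at 32 mg/kg/day for 5 days. Vehicle was ethanol-DMSO (1:1), sonicated at 70°C, then diluted with an equal volume of PBS. Vehicle-treated mice served as controls. On day 8, peritoneal lavage cells were fixed in 3.7% formaldehyde, and the percentage of GFP-infected cells was measured by flow cytometry. Data pooled from three experiments.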

Toxoplasma gondii [3] = experiment: Antimicrobial activity against GFP-expressing Toxoplasma gondii type 1 RH strain ip infected in NMRI mouse assessed as decrease in parasite DNA level in liver at 32 mg/kg, ip administered 3 days postinfection for 5 days by quantitative PCR analysis; assay type: functional, organism-based; parameters: dose 32 mg/kg
Outline: (§1)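 Same i.p.-infected NMRI model and dosing regimen; liver and lung collected on day 8. Parasite DNA was quantified by qPCR targeting the T. gondii cryptic gene, using 250 ng total DNA, 2 mM MgCl2, 1 μM each primer and 0.2 μM each hybridization probe. Cycling: 50 cycles of 95°C, 52°C and 72°C. Standard curve of 250 to 2.5 pg parasite DNA run each time; crossing points by second-derivative method.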

Toxoplasma gondii [4] = experiment: (§2) Antimicrobial activity against Toxoplasma gondii type 2 ME49 strain orally infected in ip dosed IRF-8 deficient mouse brain assessed as decrease in inflammatory foci administered for 5 days after 3 days post 28 day 400 mg/dl sulfadiazine dosing by quantitative PCR analysis; assay type: functional, organism-based
Outline: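 Same ME49 chronic model: sulfadiazine 400 mg/dl for 28 days, then daily drug for 5 days starting 3 days after withdrawal, four mice per group, repeated three times. Brain inflammatory foci were graded as mean inflammatory scores using a previously described scoring method.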

Toxoplasma gondii [5] = experiment: Antimicrobial activity against GFP-expressing Toxoplasma gondii type 1 RH strain ip infected in NMRI mouse assessed as decrease in parasite DNA level in lungs at 32 mg/kg, ip administered 3 days postinfection for 5 days by quantitative PCR analysis; assay type: functional, organism-based; parameters: dose 32 mg/kg; outline: as §1
Toxoplasma gondii [6] = experiment: as §2, with “Toxoplasma DNA level measured per 250 ng total DNA” for “inflammatory foci”, “analysis (Rbv = 134 +/- 226.1 pg DNA)” for “analysis”; assay type: functional
Outline: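 Chronic model: mice infected with ME49; sulfadiazine 400 mg/dl given from day 2 for 28 days to allow cyst formation. Three days after withdrawal, mice received drug daily for 5 days, in groups of four, repeated three times. On day 39, brain parasite load was measured by qPCR as pg T. gondii DNA per 250 ng total DNA.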

Toxoplasma gondii [7] = experiment: Antimicrobial activity against Toxoplasma gondii type 1 RH strain infected in human foreskin fibroblasts monolayer assessed as inhibition of parasite replication at 1 uM after 24 hrs by phase-contrast microscopy; assay type: functional
Outline: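 Confluent human foreskin fibroblast monolayers infected with RH tachyzoites, then exposed to compound (top concentration 1 μM) or DMSO control for 24 h. Read-out was the average number of parasites per vacuole-type count, relative to control.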

Compound	inhibition (Toxoplasma gondii [1])	Activity (Toxoplasma gondii [2])	IC50 (Toxoplasma gondii [1]) [pM]	Activity (Toxoplasma gondii [3])	Activity (Toxoplasma gondii [4])	Activity (Toxoplasma gondii [5])	Activity (Toxoplasma gondii [6]) [pg]	inhibition at 1 µM (Toxoplasma gondii [7]) [%]
CCCCCCCCCCCCc1cc(=O)c2cc(OCCN(C)C)ccc2n1O	inactive							
CCCCCCCCCCCCc1c(C)c(=O)c2ccccc2n1O [COMPOUND A]		Active	400	Active	Active			
O=C1C(O)=C([C@H]2CC[C@H](c3ccc(Cl)cc3)CC2)C(=O)c2ccccc21 [ATOVAQUONE]				Active	Active	Active	0.8	
CCCCCCCCCCCCc1c(C)n(O)c2ccccc2c1=O		Active	800	Active	Active	Active	6.7	
CCCCCCCCCCCCc1cc(=O)c2ccccc2n1O		Active	4200	Active				
CCCCCCCCCCCCc1c(C)n(O)c2ccc(OCCN(C)C)cc2c1=O								38
